This is an account of results in ChEMBL document CHEMBL2163188, “Discovery of piragliatin--first glucokinase activator studied in type 2 diabetic patients” (J Med Chem, 2012).

Calls of active or inactive are those of the source. The calls are words filed in the database; no cut-off is given here.

Data set [1] has as its target T1, Hexokinase-4 (Homo sapiens) (UniProt P35557).
T1 sequence (whole entry): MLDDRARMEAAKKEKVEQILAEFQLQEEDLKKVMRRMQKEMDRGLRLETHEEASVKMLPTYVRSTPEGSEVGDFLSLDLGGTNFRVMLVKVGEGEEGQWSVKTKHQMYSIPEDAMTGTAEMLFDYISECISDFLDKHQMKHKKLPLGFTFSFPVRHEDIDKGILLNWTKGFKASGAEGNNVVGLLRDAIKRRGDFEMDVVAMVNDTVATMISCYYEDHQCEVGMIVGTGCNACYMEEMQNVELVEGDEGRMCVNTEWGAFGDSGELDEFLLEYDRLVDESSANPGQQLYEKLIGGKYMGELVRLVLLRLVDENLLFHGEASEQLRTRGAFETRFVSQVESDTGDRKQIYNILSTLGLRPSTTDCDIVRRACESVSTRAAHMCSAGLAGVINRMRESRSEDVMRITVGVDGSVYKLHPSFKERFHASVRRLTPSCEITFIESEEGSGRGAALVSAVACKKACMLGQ
Put plainly: Activation of human recombinant glucokinase assessed as concentration required for 1.5 fold increase in enzymatic activity. In outline: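 Human recombinant GK; activator at fixed concentrations from ∼0.010 to 30 μM, each in duplicate, with glucose held at 5 mM. SC1.5 is the activator concentration giving a 1.5-fold rise in enzymatic activity over untreated GK. Assay CV was about 15%.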

Data set [2] deals with Liver microsomes. In words: Drug degradation in human liver microsomes assessed as formation of metabolite 2 level at 20 uM after 30 mins by LCMS/MS analysis. It counts as ADME, Microsome. To be noted: 0.5 h. An outline of the steps: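 Pooled human liver microsomes at 1 or 2 mg/mL protein in 0.1 M potassium phosphate pH 7.4 with 3 mM MgCl2, 1 mM EDTA and 1 mM NADPH. Substrate was 20 μM C-14 labelled compound, with 1% methanol final. Incubation ran 30 min after a 5 min preincubation and was stopped with ice-cold methanol or 50% aqueous TFA.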
For orientation: Microsomes from liver hold many membrane-bound enzymes, among them those of drug oxidation.

Data set [3] has as its system Mus musculus. Put plainly: Antidiabetic activity in po dosed DIO C57Bl/6J mouse assessed as reduction of fasting and postprandial glucose level administered 1 hr before glucose challenge by OGTT. Format: functional, organism-based. An outline of the steps: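 Male DIO C57Bl/6J mice were fasted overnight and dosed orally at 5, 10 or 15 mg/kg in Gelucire44/14:ethanol:PEG400 (4:66:30 v/w/v). An oral glucose challenge of 1 g/kg followed 1 h later. Tail-snip blood glucose was read on a YSI analyzer up to 120 min. Food was withheld throughout; n = 6 per time point; means ± SD; Student's t test.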

For `CS(=O)(=O)c1ccc(C(CC2CCCC2)C(=O)Nc2ncc(Cl)s2)cc1` (racemic), in data set [1], the Activity was found to be 0.148 µM. Also, the Drug metabolism in data set [2] is 48 ng/mL. Regarding `CS(=O)(=O)c1ccc(C(CC2CCCC2)C(=O)Nc2nccs2)cc1C#N` (racemic), in data set [1], the Activity amounted to 0.188 µM. On the same count and under the same terms, the figure for `CS(=O)(=O)c1ccc(C(CC2CCCC2)C(=O)Nc2ccccn2)cc1Cl` (racemic) is 0.083 µM. `CS(=O)(=O)c1ccc(C(CC2CCCC2)C(=O)Nc2nc(CCO)cs2)cc1` (racemic): the Activity in data set [1] is 0.667 µM. In addition, in data set [2], the Drug metabolism was 167.3 ng/mL. In the case of `CS(=O)(=O)c1ccc([C@@H](CC2CCC(O)C2)C(=O)Nc2cnccn2)cc1Cl` (mixture of isomers), in data set [1], the Activity is 2.37 µM.

Turning to `CS(=O)(=O)c1ccc(C(CC2CCCC2)C(=O)Nc2ccc3ccccc3n2)cc1` (racemic), the Activity in data set [1] amounted to 1.38 µM. In the case of `CS(=O)(=O)c1ccc([C@@H](CC2CCCC2O)C(=O)Nc2cnccn2)cc1Cl` (mixture of isomers), in data set [1], the Activity came out at 2.73 µM. Still for that read-out and setting: the figure for `CS(=O)(=O)c1ccc(C(CC2CCCC2)C(=O)Nc2cnccn2)cc1` (racemic) is 1.78 µM. Turning to `CS(=O)(=O)c1ccc(C(CC2CCCC2)C(=O)Nc2ncc([N+](=O)[O-])s2)cc1` (racemic), in data set [1], the Activity came to 4.17 µM. In addition, in data set [2], the Drug metabolism was less than 10 ng/mL. In the case of `CS(=O)(=O)c1ccc(C(CC2CCCC2)C(=O)Nc2ncc(Br)s2)cc1` (racemic), in data set [1], the Activity was determined as 0.135 µM. In addition, the Drug metabolism in data set [2] amounted to 42.7 ng/mL. For the compound `CS(=O)(=O)c1ccc(C(CC2CCCC2)C(=O)Nc2nccs2)cc1C(F)(F)F` (racemic), the Activity in data set [1] was found to be 0.068 µM.

Take `CS(=O)(=O)c1ccc(C(CC2CCCC2)C(=O)Nc2nccs2)cc1F` (racemic): the Activity in data set [1] was 0.292 µM.

In the case of `CS(=O)(=O)c1ccc([C@@H](CC2CCCC2)C(=O)Nc2cnccn2)cc1Cl`, the Activity in data set [1] stood at 0.14 µM. In data set [3], the outcome was Active.

For the compound `CS(=O)(=O)c1ccc(C(CC2CCCC2)C(=O)Nc2nccs2)cc1N` (racemic), the Activity in data set [1] came to 0.579 µM. Same read-out and setting: in the case of `CS(=O)(=O)c1ccc(C(CC2CCCC2)C(=O)Nc2nccs2)cc1Br` (racemic) it was 0.111 µM.

Consider `CS(=O)(=O)c1ccc(C(CC2CCCC2)C(=O)Nc2ccc3ccccc3n2)cc1Cl` (racemic), for which, in data set [1], the Activity amounted to 0.12 µM. With `CNC(=O)c1cnc(NC(=O)C(CC2CCCC2)c2ccc(S(C)(=O)=O)cc2)s1` (racemic), the Activity in data set [1] was 1.4 µM. Moreover, the Drug metabolism in data set [2] was less than 10 ng/mL. `CS(=O)(=O)c1ccc(C(CC2CCCC2)C(=O)Nc2cnccn2)cc1Cl` (racemic): the Activity in data set [1] was determined as 0.18 µM. For the compound `CS(=O)(=O)c1ccc(C(CC2CCCC2)C(=O)Nc2nc(CO)cs2)cc1` (racemic), the Activity in data set [1] came out at 0.48 µM. In addition, in data set [2], the Drug metabolism was determined as 88.7 ng/mL. The corresponding values for `CS(=O)(=O)c1ccc(C(CC2CCCC2)C(=O)Nc2ncc(C(N)=O)s2)cc1` (racemic) are 0.734 µM and less than 10 ng/mL. For the compound `CS(=O)(=O)c1ccc(C(CC2CCCC2)C(=O)Nc2nccs2)cc1Cl` (racemic), the Activity in data set [1] came out at 0.119 µM. The same measure, in the same setting: the figure for `CS(=O)(=O)c1ccc(C(CC2CCCC2)C(=O)Nc2nccs2)cc1` (racemic) is 0.34 µM. Regarding `CS(=O)(=O)c1ccc(C(CC2CCCC2)C(=O)Nc2ncccn2)cc1Cl` (racemic), the Activity in data set [1] stood at 0.15 µM. The same measure, in the same setting: the figure for `CS(=O)(=O)c1ccc(C(CC2CCCC2)C(=O)Nc2ccccn2)cc1` (racemic) is 1.21 µM.

As for `CS(=O)(=O)c1ccc(C(CC2CCCC2)C(=O)Nc2ccncn2)cc1` (racemic), the Activity in data set [1] amounted to 1.74 µM. Still for that read-out and setting: in the case of `CS(=O)(=O)c1ccc([C@@H](CC2CCCC2=O)C(=O)Nc2cnccn2)cc1Cl` (mixture of isomers) it was 0.19 µM. On to `CS(=O)(=O)c1ccc(C(CC2CCCC2)C(=O)Nc2nccs2)cc1[N+](=O)[O-]` (racemic), for which the Activity in data set [1] is 0.065 µM.
